The values that follow come from ChEMBL document CHEMBL1128232, “Synthesis of novel thiol-containing citric acid analogues. Kinetic evaluation of these and other potential active-site-directed and mechanism-based inhibitors of ATP citrate lyase” (J Med Chem, 1995).

Bounds are passed on as bounds.

Experiment [1] deals with T1, ATP-citrate synthase (Rattus norvegicus, UniProt P16638).
T1 sequence (P16638 whole entry): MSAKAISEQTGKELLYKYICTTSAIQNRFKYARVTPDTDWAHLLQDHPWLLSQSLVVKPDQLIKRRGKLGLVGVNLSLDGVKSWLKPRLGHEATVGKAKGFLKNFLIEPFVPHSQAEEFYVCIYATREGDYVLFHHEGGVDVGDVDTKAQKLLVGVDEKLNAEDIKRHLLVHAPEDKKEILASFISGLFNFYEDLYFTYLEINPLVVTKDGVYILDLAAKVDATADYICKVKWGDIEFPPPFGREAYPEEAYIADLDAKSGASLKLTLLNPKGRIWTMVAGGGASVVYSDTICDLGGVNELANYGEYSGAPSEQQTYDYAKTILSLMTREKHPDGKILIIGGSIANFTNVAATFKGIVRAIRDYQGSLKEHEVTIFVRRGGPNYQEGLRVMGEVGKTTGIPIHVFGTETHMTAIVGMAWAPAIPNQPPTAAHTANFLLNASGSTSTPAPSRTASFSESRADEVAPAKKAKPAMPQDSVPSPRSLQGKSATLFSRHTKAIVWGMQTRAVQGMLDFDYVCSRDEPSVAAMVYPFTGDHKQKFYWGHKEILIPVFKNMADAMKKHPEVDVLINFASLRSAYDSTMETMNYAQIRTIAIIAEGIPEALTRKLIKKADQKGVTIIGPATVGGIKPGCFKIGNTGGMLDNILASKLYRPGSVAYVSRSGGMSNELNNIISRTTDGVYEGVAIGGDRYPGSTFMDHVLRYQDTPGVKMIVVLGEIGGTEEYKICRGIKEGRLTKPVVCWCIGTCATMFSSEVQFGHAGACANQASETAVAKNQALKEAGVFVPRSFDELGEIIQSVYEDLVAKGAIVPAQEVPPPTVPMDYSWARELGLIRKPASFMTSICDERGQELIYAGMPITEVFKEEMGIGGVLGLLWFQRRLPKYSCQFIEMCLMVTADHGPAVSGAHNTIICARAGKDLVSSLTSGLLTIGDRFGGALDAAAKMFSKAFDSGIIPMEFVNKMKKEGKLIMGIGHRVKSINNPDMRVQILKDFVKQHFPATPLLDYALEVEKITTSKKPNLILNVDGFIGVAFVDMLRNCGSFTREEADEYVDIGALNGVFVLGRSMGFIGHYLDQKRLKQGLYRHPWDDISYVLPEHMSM
Nature of the experiment: Reversible binding potential for rat ATP-Citrate Lyase as carbon-carbon bond cleavage activity in citrate substrate. The procedure, abridged:
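Purified rat liver enzyme; carbon–carbon cleavage activity measured at 1.0 mM citrate (equal to Km). Ki derived by fitting rate data to the competitive inhibition equation, which reduces under these conditions to V = Vmax/(2 + [I]/Ki).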

Experiment [2] deals with T1, ATP-citrate synthase. Nature of the experiment: Irreversible inactivation of rat ATP-Citrate Lyase; nd=not detectable. The procedure, abridged: (§1)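 Rat liver ATP citrate lyase (purified) incubated with 2 mM inhibitor at 25 °C in Tris-HCl pH 8.0; aliquots withdrawn over 48 h and placed directly into assay cocktail with saturating substrate. Remaining activity read as carbon–carbon cleavage of citrate to detect time-dependent inactivation.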

The target of experiment [3] is T1, ATP-citrate synthase. Nature of the experiment: Irreversible inactivation was evaluated against rat ATP-Citrate Lyase; nd= Time dependent inactivation was not detectable above thermal decay rate of 5.0 x10E-3 1/h at 2 mM inhibitor at […]; not detectable. The procedure, abridged: as §1

Turning to `O=C(O)/C=C(\CC(=O)O)C(=O)O` [ACONITIC ACID], the values for the Ki in experiment [1] and in experiment [2] were above 1000 µM and “Not detectable”, respectively.

Turning to `O=C(O)CC(S)(CC(=O)O)C(=O)O`, the Ki in experiment [1] is 295 µM; in experiment [2], “Not detectable”.

Turning to `C=C(CC(=O)O)C(=O)O` [ITACONATE], the Ki is above 1000 µM in experiment [1] and “Not detectable” in experiment [2].

For `O=C(O)C[C@]1(C(=O)O)O[C@H]1C(=O)O`, the values for the Ki in experiment [1] and in experiment [2] were 18 µM and “Not detectable”, respectively.

As for `CSSC(CC(=O)O)(CC(=O)O)C(=O)O`, the Ki was 480 µM in experiment [1] and “Not detectable” in experiment [2].

Consider `CSS[C@H](C(=O)O)[C@@](O)(CC(=O)O)C(=O)O`, for which the Ki in experiment [1] is 34 µM; in experiment [2], “Not detectable”.

Regarding `O=C(O)C[C@@](O)(C(=O)O)[C@H](S)C(=O)O`, the Ki was 58 µM in experiment [1] and “Not detectable” in experiment [2].

Take `O=C(O)C[C@@](O)(C(=O)O)[C@H](O)C(=O)O`: the Ki in experiment [1] is 0.15 µM; in experiment [3], “Not detectable”.

Consider `O=C(O)C[C@]1(C(=O)O)O[C@@H]1C(=O)O`, for which the results for the Ki in experiment [1] and in experiment [2] were 400 µM and “Not detectable”, respectively.

For `O=C(O)C[C@@](O)(C(=O)O)[C@@H](S)C(=O)O`, the Ki is 150 µM in experiment [1] and “Not detectable” in experiment [2].

As for `O=C1C[C@@](C(=O)O)([C@@H](Cl)C(=O)O)O1`, the results for the Ki in experiment [1] and in experiment [2] were 340 µM and “Not detectable”, respectively.

`O=C(O)C[C@@](O)(C(=O)O)[C@@H](Cl)C(=O)O`: the figures for the Ki in experiment [1] and in experiment [2] were 29 µM and “Not detectable”, respectively.

On to `O=C(O)/C=C(/CC(=O)O)C(=O)O`, for which the results for the Ki in experiment [1] and in experiment [2] were above 1000 µM and “Not detectable”, respectively.
